Test results taken from ChEMBL document CHEMBL2417412, “Design, synthesis, and structure-activity relationships of dihydrofuran-2-one and dihydropyrrol-2-one derivatives as novel benzoxazin-3-one-based mineralocorticoid receptor antagonists” (Bioorg Med Chem, 2013).

Assays:
Glucocorticoid receptor = target: T1, Glucocorticoid receptor (Homo sapiens, UniProt P04150); experiment: Displacement of [3H]-Dexamethasone human GR expressed in 293 cells after 16 hrs by scintillation counting; type: cell-based, HEK293
T1 sequence (P04150 whole entry): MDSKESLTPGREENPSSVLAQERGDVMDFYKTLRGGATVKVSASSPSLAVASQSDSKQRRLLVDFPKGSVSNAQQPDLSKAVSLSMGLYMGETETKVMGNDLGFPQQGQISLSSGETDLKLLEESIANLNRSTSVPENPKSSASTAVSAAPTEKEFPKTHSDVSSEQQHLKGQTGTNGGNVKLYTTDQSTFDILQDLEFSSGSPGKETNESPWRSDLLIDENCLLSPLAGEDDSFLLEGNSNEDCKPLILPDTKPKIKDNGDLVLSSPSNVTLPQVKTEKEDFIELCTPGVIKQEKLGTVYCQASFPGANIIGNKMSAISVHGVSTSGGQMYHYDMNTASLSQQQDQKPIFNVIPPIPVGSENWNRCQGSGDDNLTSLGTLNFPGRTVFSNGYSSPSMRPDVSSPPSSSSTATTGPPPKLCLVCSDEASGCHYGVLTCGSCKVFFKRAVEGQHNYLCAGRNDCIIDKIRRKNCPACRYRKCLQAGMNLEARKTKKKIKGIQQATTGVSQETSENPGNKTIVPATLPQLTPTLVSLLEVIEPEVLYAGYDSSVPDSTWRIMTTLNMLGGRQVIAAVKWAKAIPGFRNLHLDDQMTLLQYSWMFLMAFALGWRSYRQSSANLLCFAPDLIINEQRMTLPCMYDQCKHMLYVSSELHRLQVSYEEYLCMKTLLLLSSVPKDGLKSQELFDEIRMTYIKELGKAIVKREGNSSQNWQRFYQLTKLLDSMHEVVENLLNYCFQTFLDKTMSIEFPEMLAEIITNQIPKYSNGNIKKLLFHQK
Outline: (§1)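 These followed the MR cytosolic binding protocol (transfected 293 cells, TEGM buffer pH 7.2, 16 h at 4 °C, charcoal separation, scintillation counting of supernatant). The ligand was [3H]-dexamethasone for GR and [3H]-testosterone for AR. Concentrations were run in duplicate; IC50 taken as the mean of duplicate experiments from concentration-response curves.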

Progesterone receptor = target: T2, Progesterone receptor (Homo sapiens, UniProt P06401); experiment: Displacement of [3H]-Progesterone from human PR expressed in 293 cells after 16 hrs by scintillation counting; type: cell-based, HEK293
T2 sequence (P06401 whole entry): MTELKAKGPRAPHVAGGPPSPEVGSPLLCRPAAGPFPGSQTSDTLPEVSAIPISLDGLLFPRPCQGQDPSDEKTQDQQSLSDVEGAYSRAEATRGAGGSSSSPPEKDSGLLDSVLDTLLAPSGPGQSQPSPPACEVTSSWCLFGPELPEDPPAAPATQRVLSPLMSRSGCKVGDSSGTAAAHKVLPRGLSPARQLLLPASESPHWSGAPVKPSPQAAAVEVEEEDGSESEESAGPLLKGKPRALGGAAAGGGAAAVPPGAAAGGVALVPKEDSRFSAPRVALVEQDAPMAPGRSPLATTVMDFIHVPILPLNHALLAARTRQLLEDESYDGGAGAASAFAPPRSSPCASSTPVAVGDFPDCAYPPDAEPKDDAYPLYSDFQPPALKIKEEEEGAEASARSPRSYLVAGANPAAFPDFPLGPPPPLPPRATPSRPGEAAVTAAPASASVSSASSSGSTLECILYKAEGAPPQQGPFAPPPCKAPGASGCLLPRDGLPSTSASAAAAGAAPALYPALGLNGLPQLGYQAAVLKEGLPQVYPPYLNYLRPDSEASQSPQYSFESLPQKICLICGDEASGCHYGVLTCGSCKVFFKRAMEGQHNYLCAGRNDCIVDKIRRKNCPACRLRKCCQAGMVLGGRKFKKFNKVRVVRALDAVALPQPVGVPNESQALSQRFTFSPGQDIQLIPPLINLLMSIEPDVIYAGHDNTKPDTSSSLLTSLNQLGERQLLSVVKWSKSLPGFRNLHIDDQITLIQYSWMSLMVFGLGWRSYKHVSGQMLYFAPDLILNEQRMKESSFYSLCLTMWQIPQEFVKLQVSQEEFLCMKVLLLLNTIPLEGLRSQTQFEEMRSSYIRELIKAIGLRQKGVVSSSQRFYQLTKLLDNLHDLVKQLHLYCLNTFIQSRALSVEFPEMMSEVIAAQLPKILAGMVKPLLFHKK
Outline: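 The PR assay ran like the MR cytosolic binding assay from transfected 293 cells, with 5 nM [3H]-progesterone as ligand. Incubation was 16 h at 4 °C in TEGM buffer pH 7.2, followed by dextran/gelatin-charcoal removal of free label and scintillation counting of the supernatant. Concentrations were run in duplicate; IC50 taken as the mean of duplicate experiments from concentration-response curves.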

Androgen receptor = target: T3, Androgen receptor (Homo sapiens, UniProt P10275); experiment: Displacement of [3H]-Testosterone from human AR expressed in 293 cells after 16 hrs by scintillation counting; type: cell-based, HEK293; outline: as §1
T3 sequence (P10275 whole entry): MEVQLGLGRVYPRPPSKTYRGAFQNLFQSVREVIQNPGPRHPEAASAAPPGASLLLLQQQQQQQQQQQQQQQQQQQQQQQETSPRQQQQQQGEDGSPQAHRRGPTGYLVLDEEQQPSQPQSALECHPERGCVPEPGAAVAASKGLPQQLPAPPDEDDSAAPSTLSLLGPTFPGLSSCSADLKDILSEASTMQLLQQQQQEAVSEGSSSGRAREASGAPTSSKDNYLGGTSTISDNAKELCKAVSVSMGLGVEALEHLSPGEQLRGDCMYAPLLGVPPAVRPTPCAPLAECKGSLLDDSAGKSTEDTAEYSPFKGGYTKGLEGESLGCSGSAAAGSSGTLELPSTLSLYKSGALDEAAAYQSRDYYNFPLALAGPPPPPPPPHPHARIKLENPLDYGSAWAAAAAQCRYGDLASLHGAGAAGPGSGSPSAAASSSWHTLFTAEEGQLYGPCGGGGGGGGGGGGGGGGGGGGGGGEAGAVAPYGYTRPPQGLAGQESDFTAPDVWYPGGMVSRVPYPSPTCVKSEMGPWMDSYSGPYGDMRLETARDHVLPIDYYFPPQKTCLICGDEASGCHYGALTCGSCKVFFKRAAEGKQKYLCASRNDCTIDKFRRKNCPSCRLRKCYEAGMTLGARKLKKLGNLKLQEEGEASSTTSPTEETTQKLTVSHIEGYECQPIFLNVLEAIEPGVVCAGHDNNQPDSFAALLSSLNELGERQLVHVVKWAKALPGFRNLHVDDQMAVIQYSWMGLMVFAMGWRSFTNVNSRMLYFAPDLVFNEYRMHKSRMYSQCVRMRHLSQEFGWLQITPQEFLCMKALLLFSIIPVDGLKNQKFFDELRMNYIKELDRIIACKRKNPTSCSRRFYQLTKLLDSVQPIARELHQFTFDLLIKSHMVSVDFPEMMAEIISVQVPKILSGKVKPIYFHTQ

[1] = target: T4, Mineralocorticoid receptor (Homo sapiens, UniProt P08235); experiment: Displacement of [3H]-Aldosterone from human MR expressed in 293 cells after 16 hrs by scintillation counting; type: cell-based, HEK293
T4 sequence (P08235 whole entry): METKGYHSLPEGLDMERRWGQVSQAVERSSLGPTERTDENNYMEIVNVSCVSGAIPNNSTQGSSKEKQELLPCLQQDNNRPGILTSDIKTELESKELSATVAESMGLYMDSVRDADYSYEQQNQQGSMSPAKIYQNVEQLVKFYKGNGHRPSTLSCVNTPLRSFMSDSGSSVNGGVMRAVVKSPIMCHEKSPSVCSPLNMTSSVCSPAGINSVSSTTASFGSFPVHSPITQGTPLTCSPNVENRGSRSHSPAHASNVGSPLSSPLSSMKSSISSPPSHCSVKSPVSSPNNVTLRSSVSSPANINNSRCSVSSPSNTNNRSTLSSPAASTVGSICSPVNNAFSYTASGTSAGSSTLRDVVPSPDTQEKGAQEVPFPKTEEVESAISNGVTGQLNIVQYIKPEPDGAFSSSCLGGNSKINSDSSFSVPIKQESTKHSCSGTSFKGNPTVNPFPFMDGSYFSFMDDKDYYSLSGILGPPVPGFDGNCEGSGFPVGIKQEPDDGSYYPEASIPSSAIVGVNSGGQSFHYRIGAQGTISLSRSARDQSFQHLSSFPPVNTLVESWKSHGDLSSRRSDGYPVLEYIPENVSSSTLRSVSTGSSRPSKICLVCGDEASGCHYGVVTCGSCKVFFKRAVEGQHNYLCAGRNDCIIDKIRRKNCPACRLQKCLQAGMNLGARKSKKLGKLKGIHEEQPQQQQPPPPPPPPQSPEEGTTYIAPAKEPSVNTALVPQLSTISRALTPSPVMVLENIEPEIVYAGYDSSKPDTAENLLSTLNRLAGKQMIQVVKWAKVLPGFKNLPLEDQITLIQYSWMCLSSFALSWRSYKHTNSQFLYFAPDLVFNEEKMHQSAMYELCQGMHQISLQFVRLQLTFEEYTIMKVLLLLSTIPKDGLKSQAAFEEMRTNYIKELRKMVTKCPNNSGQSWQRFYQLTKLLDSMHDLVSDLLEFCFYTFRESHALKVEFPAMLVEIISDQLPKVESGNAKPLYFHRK
Outline: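 Cytosolic protein (0.75-1.5 mg/mL) from FreeStyle 293 cells transiently transfected with human MR was incubated for 16 h at 4 °C with 10 nM [3H]-aldosterone and serially diluted compound in TEGM buffer (Tris pH 7.2, EDTA, glycerol, DTT, molybdate, protease inhibitors). Free ligand was removed with dextran/gelatin-coated charcoal and the supernatant counted. Nonspecific binding used 100 µM cold aldosterone. Duplicates; IC50 from curve fit.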

HEK293 [2] = experiment: Selectivity ratio of IC50 for human PR expressed in 293 cells to IC50 for human MR expressed in 293 cells; type: cell-based
[3] = target: T4, Mineralocorticoid receptor; experiment: Antagonist activity at MR (unknown origin) expressed in COS1 cells after 1 day by luciferase reporter gene assay; type: cell-based, COS-1
Outline: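 Human MR plasmid, MMTV-luciferase reporter and pRL-TK were lipofected into COS-1 cells, which were cultured for 1 day. Cells were then reseeded in low-glucose D-MEM with 0.1% BSA. Serial compound concentrations were added with 1 nM aldosterone (final) for 1 day at 37 °C in 5% CO2. Luciferase was read, and IC50 came from a sigmoidal fit.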

HEK293 [4] = experiment: Selectivity ratio of IC50 for human GR expressed in 293 cells to IC50 for human MR expressed in 293 cells; type: cell-based
HEK293 [5] = experiment: Selectivity ratio of IC50 for human AR expressed in 293 cells to IC50 for human MR expressed in 293 cells; type: cell-based

SMILES	IC50 (Glucocorticoid receptor) [nM]	IC50 (Progesterone receptor) [nM]	IC50 (Androgen receptor) [nM]	IC50 [1] [nM]	Ratio IC50 (HEK293 [2])	IC50 [3] [nM]	Ratio IC50 (HEK293 [4])	Ratio IC50 (HEK293 [5])
CC1OC(=O)C(c2ccc(F)cc2)=C1c1ccc2c(c1)NC(=O)CO2 (racemic)	3800	740	> 10000	–	–	–	–	–
CC1(C)OC(=O)C(c2ccc(F)cc2)=C1c1ccc2c(c1)NC(=O)CO2	4700	1000	> 10000	1200	–	–	–	–
CC1C(c2ccc3c(c2)NC(=O)CO3)=C(c2ccc(F)cc2)C(=O)N1C (configuration not stated)	2100	61	> 10000	170	–	–	–	–
Cc1cc(C2=C(c3ccc(F)cc3)C(=O)NC2C)cc2c1OCC(=O)N2 (configuration not stated)	4900	> 10000	> 10000	43	> 200	83	100	> 200
Cc1cc(F)ccc1C1=C(c2ccc3c(c2)NC(=O)CO3)COC1=O	> 10000	1800	> 10000	750	–	–	–	–
CC1(F)OC(=O)C(c2ccc(F)cc2)=C1c1ccc2c(c1)NC(=O)CO2 (configuration not stated)	> 10000	5000	> 10000	550	–	–	–	–
CC1NC(=O)C(c2ccc(F)cc2)=C1c1cc(F)c2c(c1)NC(=O)CO2 (configuration not stated)	5000	3200	> 10000	92	–	–	–	–
O=C1COc2ccc(C3=C(c4ccc(F)cc4)C(=O)OC3)cc2N1	> 10000	> 10000	> 10000	500	–	–	–	–
CC1NC(=O)C(c2ccc(F)cc2)=C1c1cc(Cl)c2c(c1)NC(=O)CO2 (configuration not stated)	1100	1600	> 10000	23	–	–	–	–
CC1NC(=O)C(c2ccc(F)cc2)=C1c1ccc2c(c1)NC(=O)CO2 (configuration not stated)	9100	5600	> 10000	94	–	–	–	–
CC1C(c2ccc3c(c2)NC(=O)CO3)=C(c2ccc(F)cc2)C(=O)N1C1CC1 (configuration not stated)	2200	400	> 10000	68	–	–	–	–
O=C1COc2ccc(C3=C(c4ccc(F)cc4F)C(=O)OC3)cc2N1	> 10000	4600	> 10000	–	–	–	–	–
CC1C(c2ccc3c(c2)NC(=O)CO3)=C(c2ccc(F)cc2)C(=O)N1CCO (configuration not stated)	> 10000	> 10000	> 10000	1600	–	–	–	–
CCC1OC(=O)C(c2ccc(F)cc2)=C1c1ccc2c(c1)NC(=O)CO2 (configuration not stated)	2000	2200	> 10000	1200	–	–	–	–
CCN1C(=O)C(c2ccc(F)cc2)=C(c2ccc3c(c2)NC(=O)CO3)C1C (configuration not stated)	1600	770	> 10000	33	–	–	–	–
